# According to ChEMBL document CHEMBL4257459, “Synergistic antifungal effect of cyclized chalcone derivatives and fluconazole against Candida albicans” (2017):
# Assays:
# [1] = test system: Candida albicans; test: Antifungal activity against fluconazole resistant Candida albicans 167-2 by CLSI protocol based broth microdilution method; assay type: functional
# Method in brief: (§1)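 Broth microdilution per CLSI M27-A3 against clinical C. albicans isolates. Strains sub-cultured at least twice on Tryptone Soya Agar, 37 °C, 48 h. Compounds dissolved in DMSO at 2000 μg mL–1 stock. Fluconazole positive control, plus culture, media and vehicle controls. Run in duplicate; MIC in μg mL–1.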
# [2] = test system: Candida albicans; test: Antifungal activity against fluconazole resistant Candida albicans A171 by CLSI protocol based broth microdilution method; assay type: functional; method in brief: as §1
# [3] = test system: Candida albicans; test: Antifungal activity against fluconazole resistant Candida albicans 167-1 by CLSI protocol based broth microdilution method; assay type: functional; method in brief: as §1
# [4] = test system: Candida albicans; test: Antifungal activity against fluconazole susceptible Candida albicans 002B1 by CLSI protocol based broth microdilution method; assay type: functional
# Method in brief: (§2)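 Clinical isolates and control strain subcultured at least twice on TSA, 37 °C, 48 h. MICs by CLSI M27-A3 broth microdilution; compounds dissolved in DMSO to 2000 μg mL–1 stock. Fluconazole positive control, culture, media and DMSO vehicle controls in each run. Duplicate experiments; MIC in μg mL–1.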
# [5] = test system: Candida albicans; test: Antifungal activity against fluconazole susceptible Candida albicans 003gr by CLSI protocol based broth microdilution method; assay type: functional; method in brief: as §2
# [6] = test system: Candida albicans; test: Antifungal activity against fluconazole susceptible Candida albicans 004gr by CLSI protocol based broth microdilution method; assay type: functional; method in brief: as §2
# [7] = test system: Candida albicans; test: Antifungal activity against fluconazole susceptible Candida albicans 004B1 by CLSI protocol based broth microdilution method; assay type: functional; method in brief: as §2
# [8] = test system: Candida albicans; test: Antifungal activity against fluconazole susceptible Candida albicans 0079gr by CLSI protocol based broth microdilution method; assay type: functional; method in brief: as §2
# [9] = test system: Candida albicans; test: Antifungal activity against fluconazole susceptible Candida albicans 0072gr by CLSI protocol based broth microdilution method; assay type: functional; method in brief: as §2
# [10] = test system: Candida albicans; test: Antifungal activity against Candida albicans ATCC 90028 by CLSI protocol based broth microdilution method; assay type: functional; method in brief: as §2
# [11] = test system: Candida albicans; test: Antifungal activity against fluconazole resistant Candida albicans A171 in presence of fluconazole by CLSI protocol based broth microdilution method; assay type: functional
# Method in brief: (§3)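 Checkerboard-style combination with fluconazole at a 1 : 1 ratio, over concentrations 2–4 fold below each agent's MIC alone, by CLSI broth microdilution. Fractional inhibitory concentration index calculated and interpreted as synergy (<0.5), additive (0.5–1), indifferent or antagonistic.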
# [12] = test system: Candida albicans; test: Antifungal activity against fluconazole resistant Candida albicans 167-1 in presence of fluconazole by CLSI protocol based broth microdilution method; assay type: functional; method in brief: as §3
# [13] = test system: Candida albicans; test: Antifungal activity against fluconazole resistant Candida albicans 167-2 in presence of fluconazole by CLSI protocol based broth microdilution method; assay type: functional; method in brief: as §3
# [14] = test system: Candida albicans; test: Antifungal activity against fluconazole susceptible Candida albicans 002B1 in presence of fluconazole by CLSI protocol based broth microdilution method; assay type: functional
# [15] = test system: Candida albicans; test: Antifungal activity against fluconazole susceptible Candida albicans 003gr in presence of fluconazole by CLSI protocol based broth microdilution method; assay type: functional
# [16] = test system: Candida albicans; test: Antifungal activity against fluconazole susceptible Candida albicans 004gr in presence of fluconazole by CLSI protocol based broth microdilution method; assay type: functional
# [17] = test system: Candida albicans; test: Antifungal activity against fluconazole susceptible Candida albicans 004B1 in presence of fluconazole by CLSI protocol based broth microdilution method; assay type: functional
# [18] = test system: Candida albicans; test: Antifungal activity against fluconazole susceptible Candida albicans 0079gr in presence of fluconazole by CLSI protocol based broth microdilution method; assay type: functional
# [19] = test system: Candida albicans; test: Antifungal activity against fluconazole susceptible Candida albicans 0072gr in presence of fluconazole by CLSI protocol based broth microdilution method; assay type: functional
# [20] = test system: Candida albicans; test: Antifungal activity against Candida albicans ATCC 90028 in presence of fluconazole by CLSI protocol based broth microdilution method; assay type: functional
# [21] = test system: Candida albicans; test: Inhibition of ABC efflux pumps in fluconazole resistant Candida albicans A171 assessed as reduction in energy-dependent rhodamine 6G efflux in presence of 0.1 M glucose after 25 mins by fluorescence assay relative to control
# Method in brief: (§4)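 Cells grown in TSB at 37 °C for 8 h, washed, resuspended in glucose-free PBS at 1 × 10^8 cells. De-energized 45 min with 5 mM deoxyglucose plus 5 mM dinitrophenol. […] Washed, sampled 5–25 min, then 0.1 M glucose added. Absorbance 527 nm, R6G from standard curve.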
# [22] = test system: Candida albicans; test: Inhibition of ABC efflux pumps in fluconazole resistant Candida albicans 167-1 assessed as reduction in energy-dependent rhodamine 6G efflux in presence of 0.1 M glucose after 25 mins […] relative to control
# [23] = test system: Candida albicans; test: Inhibition of ABC efflux pumps in fluconazole resistant Candida albicans 167-2 assessed as reduction in energy-dependent rhodamine 6G efflux in presence of 0.1 M glucose after 25 mins […] relative to control
# [24] = test system: Candida albicans; test: Inhibition of ABC efflux pumps in fluconazole susceptible Candida albicans 002B1 assessed as reduction in energy-dependent rhodamine 6G efflux in presence of 0.1 M glucose after 25 mins […] relative to control
# [25] = test system: Candida albicans; test: Inhibition of ABC efflux pumps in fluconazole susceptible Candida albicans 003gr assessed as reduction in energy-dependent rhodamine 6G efflux in presence of 0.1 M glucose after 25 mins […] relative to control
# [26] = test system: Candida albicans; test: Inhibition of ABC efflux pumps in fluconazole susceptible Candida albicans 004gr assessed as reduction in energy-dependent rhodamine 6G efflux in presence of 0.1 M glucose after 25 mins by fluorescence assay relative to control; method in brief: as §4
# [27] = test system: Candida albicans; test: Inhibition of ABC efflux pumps in fluconazole susceptible Candida albicans 004B1 assessed as reduction in energy-dependent rhodamine 6G efflux in presence of 0.1 M glucose after 25 mins by fluorescence assay relative to control; method in brief: as §4
# [28] = test system: Candida albicans; test: Inhibition of ABC efflux pumps in fluconazole susceptible Candida albicans 0079gr assessed as reduction in energy-dependent rhodamine 6G efflux in presence of 0.1 M glucose after 25 mins by fluorescence assay relative to control; method in brief: as §4
# [29] = test system: Candida albicans; test: Inhibition of ABC efflux pumps in fluconazole susceptible Candida albicans 0072gr assessed as reduction in energy-dependent rhodamine 6G efflux in presence of 0.1 M glucose after 25 mins […] relative to control
# [30] = test system: Candida albicans; test: Inhibition of ergosterol biosynthesis in fluconazole resistant Candida albicans A171 at 0.5 to 1 times MIC relative to control; assay type: functional
# Method in brief: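 Total sterols quantified by alcoholic KOH extraction in cells grown in 50 ml TSB with compounds at MIC and ½ MIC; untreated and 8 μg mL–1 fluconazole controls. Spectral scan; ergosterol content from A281.5 and A230 absorbances, dilution factor and pellet weight, correcting for 24(28) DHE.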
# [31] = test system: Candida albicans; test: Inhibition of ergosterol biosynthesis in fluconazole susceptible Candida albicans ATCC 90028 at 0.5 to 1 times MIC relative to control; assay type: functional
# Method in brief: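 ATCC90028 grown in 50 ml TSB with MIC and ½ MIC of compound; untreated and 8 μg mL–1 fluconazole controls. Sterols extracted by alcoholic KOH method and spectrophotometrically scanned; ergosterol % calculated from A281.5 and A230 (E values 290 and 518) with dilution factor, per pellet weight.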
# [32] = test system: Candida albicans; test: Down regulation of ERG11 gene expression in fluconazole resistant Candida albicans A171 at MIC after 2 hrs by qRT PCR analysis relative to control; assay type: functional
# Method in brief: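 Cells exposed 2 h to test agents at MIC. Total RNA isolated, cDNA synthesized, qPCR for ERG11 with ACT1 as endogenous control. Triplicate independent experiments, reported as mean ± standard deviation.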
# [33] = test system: Candida albicans; test: Down regulation of ERG11 gene expression in fluconazole susceptible Candida albicans ATCC 90028 at MIC after 2 hrs by qRT PCR analysis relative to control; assay type: functional
# Method in brief: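 Cells exposed to compound at MIC for 2 h; total RNA isolated, cDNA synthesised, ERG11 measured by real-time qPCR with ACT1 as endogenous control. Triplicate independent experiments; mean ± standard deviation.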
SMILES,MIC [1] [mg/L],MIC [2] [mg/L],MIC [3] [mg/L],MIC [4] [mg/L],MIC [5] [mg/L],MIC [6] [mg/L],MIC [7] [mg/L],MIC [8] [mg/L],MIC [9] [mg/L],MIC [10] [mg/L],fractional inhibitory concentration index (FICI) [11],fractional inhibitory concentration index (FICI) [12],fractional inhibitory concentration index (FICI) [13],fractional inhibitory concentration index (FICI) [14],fractional inhibitory concentration index (FICI) [15],fractional inhibitory concentration index (FICI) [16],fractional inhibitory concentration index (FICI) [17],fractional inhibitory concentration index (FICI) [18],fractional inhibitory concentration index (FICI) [19],fractional inhibitory concentration index (FICI) [20],further results
S=C1NC(c2ccccc2)=CC(c2ccc(C3C=C(c4ccccc4)NC(=S)N3)cc2)N1 (centres undefined),2,2,2,0.125 to 1,0.125 to 1,0.125 to 1,0.125 to 1,0.125 to 1,0.125 to 1,0.125 to 1,0.25 - 0.251,0.25 - 0.251,0.25 - 0.251,0.13 - 0.31,0.13 - 0.31,0.13 - 0.31,0.13 - 0.31,0.127,0.13 - 0.31,0.13 - 0.31,inhibition [21]: 28%; inhibition [22]: 28%; inhibition [23]: 28%; inhibition [24]: 28%; inhibition [25]: 28%; inhibition [26]: 28%; inhibition [27]: 28%; inhibition [28]: 28%; inhibition [29]: 28%; inhibition (INH) [30]: 49 - 94%; inhibition (INH) [31]: 66 - 99%; fold change (FC) [32]: 1.25 - 10; fold change (FC) [33]: 1.5 - 13
SC1=NC(c2ccccc2)=CC(c2ccccc2)N1 (centres undefined),8 to 16,8 to 16,8 to 16,0.5 to 4,0.5 to 4,0.5 to 4,0.5 to 4,0.5 to 4,0.5 to 4,0.5 to 4,0.254 - 0.27,0.254 - 0.27,0.254 - 0.27,0.37 - 1.13,0.37 - 1.13,0.37 - 1.13,0.37 - 1.13,0.37 - 1.13,0.37 - 1.13,0.37 - 1.13,inhibition [21]: < 20%; inhibition [22]: < 20%; inhibition [23]: < 20%; inhibition [24]: < 20%; inhibition [25]: < 20%; inhibition [26]: < 20%; inhibition [27]: < 20%; inhibition [28]: < 20%; inhibition [29]: < 20%; inhibition (INH) [30]: 49 - 94%; inhibition (INH) [31]: 66 - 99%
